We go through three compounds from ChEMBL document CHEMBL2321722 (J Med Chem, 2013).

The target in series [1] is T1, Plasminogen (Homo sapiens, UniProt P00747). Briefly: Inhibition of plasminogen/fibrinogen interaction in pooled citreated human platelet-poor plasma assessed as inhibition of lysis of CaCl2/t-PA-induced clot by microtiter plate analysis. The class given is cell-free.
Series [2] is described as follows: Dissociation constant, pKa of the compound at basic pH by pressure-assisted capillary electrophoresis. The class given is physicochemical. The method, boiled down: (§1)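 Ionization constants from a high-throughput screen using pressure-assisted capillary electrophoresis with mass spectrometry detection; stated accuracy ±0.2 pKa units.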
Series [3] addresses T1, Plasminogen. Description: Inhibition of human Glu-plasminogen/fibrinogen interaction in HEPES buffer assessed as inhibition of lysis of thrombin-induced clot preincubated for 15 mins prior to thrombin addition measured for 15 hrs by clot-lysis buffer assay.
Series [4] can be described thus: Dissociation constant, pKa of the compound at acidic pH by pressure-assisted capillary electrophoresis. The class given is physicochemical. The method, boiled down:
as §1

Series [5] can be described thus: Lipophilicity, log D of the compound. In kind it is physicochemical. The conditions noted are these: octanol/water.
Series [6] in a line: Apparent permeability from apical to basolateral side in human Caco2 cells at pH 6.5 by LC/MS analysis. The class given is ADME, cell-based. The conditions noted are these: Caco-2, pH 6.5.

Molecules are shown by their SMILES.

T1 sequence (P00747 97-580 limits assumed): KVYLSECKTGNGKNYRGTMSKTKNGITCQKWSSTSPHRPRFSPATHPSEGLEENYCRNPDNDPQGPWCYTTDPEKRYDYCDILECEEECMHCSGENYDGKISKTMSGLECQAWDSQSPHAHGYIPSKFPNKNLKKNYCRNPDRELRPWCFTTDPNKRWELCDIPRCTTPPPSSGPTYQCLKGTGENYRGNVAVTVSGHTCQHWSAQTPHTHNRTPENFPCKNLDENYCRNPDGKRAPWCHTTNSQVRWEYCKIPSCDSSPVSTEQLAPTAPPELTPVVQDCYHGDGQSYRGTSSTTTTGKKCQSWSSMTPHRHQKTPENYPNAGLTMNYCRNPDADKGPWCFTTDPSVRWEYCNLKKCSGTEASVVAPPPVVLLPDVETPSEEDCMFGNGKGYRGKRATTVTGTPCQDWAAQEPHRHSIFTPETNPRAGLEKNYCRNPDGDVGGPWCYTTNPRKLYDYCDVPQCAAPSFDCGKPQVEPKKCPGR
T1 sequence (P00747 581-810 limits assumed): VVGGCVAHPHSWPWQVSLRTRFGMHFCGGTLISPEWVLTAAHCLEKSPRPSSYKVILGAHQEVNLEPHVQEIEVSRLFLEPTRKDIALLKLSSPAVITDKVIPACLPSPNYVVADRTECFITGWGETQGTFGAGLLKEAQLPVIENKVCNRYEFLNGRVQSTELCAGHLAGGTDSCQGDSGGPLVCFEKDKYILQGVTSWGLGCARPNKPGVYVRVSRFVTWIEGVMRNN

`C1CC(c2nnn[nH]2)CCN1`: the IC50 on Plasminogen [1] and on Plasminogen [3] was over 100 µM each time. The pKa in series [2] is 10.7; in series [4], 4.3.

On to `Oc1cc(C2CCNCC2)on1`, for which the pKa is 10.5 in series [2] and 4 in series [4]. For the same compound, the logD in series [5] is under 0.

As for `NC[C@H]1CC[C@H](C(=O)O)CC1` [TRANEXAMIC ACID], the Papp A→B in series [6] was 7.83 ×10⁻⁶ cm/s. The values for the pKa in series [2] and in series [4] were 9.7 and 4.1, respectively.
